# Experimental data from ChEMBL document CHEMBL1122508, “Conjugates of catecholamines. 1. N-alkyl-functionalized carboxylic acid congeners and amides related to isoproterenol” (1983).
# Tested on: S49
# Experiment: In vitro biological activity against accumulation of cAMP in S49 cells as relative activity expressed as ratio of KA for isoproterenol to KA for the compound
# Assay type: functional, Mus musculus
# How it was run: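 Wild-type S-49 mouse lymphoma cells resuspended at 2–2.5 × 10^6/mL in DME (13.3 g/L), 20 mM Hepes pH 7.4, 0.1% BSA. Preincubated 10 min at 37 °C without drug, then 6 min with compound; stopped on ice, pellets boiled, cAMP measured by competitive binding. K_A taken from cAMP vs log concentration; ratio uses isoproterenol K_A run at the same time. Each K_A averages ≥3 determinations, each in triplicate.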
row,SMILES,Relative activity
1,CC(CCCCC(=O)Nc1cccc(C(F)(F)F)c1)NCC(O)c1ccc(O)c(O)c1.Cl (stereo unspecified),0.98
2,Cc1ccc(NC(=O)CCCCC(C)NCC(O)c2ccc(O)c(O)c2)cc1.Cl (stereo unspecified),54
3,Cc1ccc(NC(=O)CCCC(C)NCC(O)c2ccc(O)c(O)c2)cc1.Cl (stereo unspecified),0.36
4,CCCCc1ccc(NC(=O)CCCCC(C)NCC(O)c2ccc(O)c(O)c2)cc1.Cl (stereo unspecified),3200
5,CC(CCCCC(=O)Nc1ccccc1C(F)(F)F)NCC(O)c1ccc(O)c(O)c1.Cl (stereo unspecified),0.00025
6,CC(CCCCCC(=O)O)NCC(O)c1ccc(O)c(O)c1 (stereo unspecified),0.00083
7,Cc1ccc(NC(=O)CCCCCC(C)NCC(O)c2ccc(O)c(O)c2)cc1.Cl (stereo unspecified),0.11
8,Cc1ccc(N(C)C(=O)CCCCC(C)NCC(O)c2ccc(O)c(O)c2)cc1.Cl (stereo unspecified),73
9,CC(CCCCC(=O)Nc1ccc(C(F)(F)F)cc1)NCC(O)c1ccc(O)c(O)c1.Cl (stereo unspecified),11000
10,Cc1ccc(NC(=O)CCC(C)NCC(O)c2ccc(O)c(O)c2)cc1.Cl (stereo unspecified),0.71
11,COc1ccc(NC(=O)CCCCC(C)NCC(O)c2ccc(O)c(O)c2)cc1.Cl (stereo unspecified),3.1
12,CC(CCCC(=O)O)NCC(O)c1ccc(O)c(O)c1 (stereo unspecified),0.00068
13,CC(CCCCC(=O)NC1CCCCC1)NCC(O)c1ccc(O)c(O)c1.Cl (stereo unspecified),0.17
14,CC(CCC(=O)O)NCC(O)c1ccc(O)c(O)c1 (stereo unspecified),0.00016
15,CCCCNC(=O)CCCCC(C)NCC(O)c1ccc(O)c(O)c1.Cl (stereo unspecified),0.25
16,CC(CCCCC(=O)O)NCC(O)c1ccc(O)c(O)c1 (stereo unspecified),0.00097
